Source: ChEMBL document CHEMBL1938254, “Semisynthetic neoboutomellerone derivatives as ubiquitin-proteasome pathway inhibitors” (Bioorg Med Chem, 2012)
“And” between values parts separate entries of the source, which are not always exact repeats. Equal values may be shown once.

How the values were obtained:
Assay type in all cases: cell-based
DLD-1 [1] = test: Inhibition of 20S proteasome in human DLD1 cells transfected with 4Ub-Luc gene assessed as bioluminescence induction factor at 1 uM after 8 hrs by luciferase reporter gene assay relative to epoxomicin
Outline: (§1)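 Stably transfected DLD-1 cells expressing 4Ub-Luc reporter, cultured in MEM with 5% heat-inactivated serum. Seeded at 10⁴ cells/well and treated with compound or solvent for 8 h. Luciferase activity in lysates read by luminometer. Induction factor = signal of treated over untreated cells, normalised to epoxomicin at 10^-7 M run in parallel (set to 100). IF ≥10 counted active.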

DLD-1 [2] = test: Inhibition of 20S proteasome in human DLD1 cells transfected with 4Ub-Luc gene assessed as bioluminescence induction factor at 5 uM after 8 hrs by luciferase reporter gene assay relative to epoxomicin; outline: as §1
DLD-1 [3] = test: Inhibition of 20S proteasome in human DLD1 cells transfected with 4Ub-Luc gene assessed as bioluminescence induction factor at 0.5 uM after 8 hrs by luciferase reporter gene assay relative to epoxomicin; outline: as §1
[4] = Inhibition of chymotrypsin-like activity of 20S proteasome in human DLD1 cells transfected with 4Ub-Luc gene using Succinyl-Leu-Leu-Val-Tyr-AMC as substrate after 6 hrs by spectrofluorometric analysis; conditions: dld-1
Outline: (§2)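 DLD-1 4Ub-Luc cells seeded at 10⁴ cells/well, exposed to compound or solvent for 6 h, then 30 min in reaction buffer (30 mM Tris–HCl pH 7.5, 1 mM ATP). Chymotrypsin-like and PGPH activities read with specific fluorogenic substrates.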

[5] = Inhibition of peptide-glutamyl-peptide-hydrolyzing activity of 20S proteasome in human DLD1 cells transfected with 4Ub-Luc gene using Z-Leu-Leu-Glu-AMC as substrate after 6 hrs by spectrofluorometric analysis; conditions: dld-1; outline: as §2
DLD-1 [6] = test: Inhibition of 20S proteasome activity in human DLD1 cells transfected with 4Ub-Luc gene assessed as bioluminescence induction factor at 10 uM after 8 hrs by luciferase reporter gene assay relative to epoxomicin; outline: as §1

IC50 [4] | IC50 [5] | Structure (SMILES) | fold change (FC) (DLD-1 [1]) | fold change (FC) (DLD-1 [2]) | fold change (FC) (DLD-1 [3]) | fold change (FC) (DLD-1 [6])
 |  | C=C(C(=O)[C@H](OC(C)=O)[C@@H](C)[C@H]1[C@@H](OC(C)=O)C[C@@]2(C)[C@@H]3CC[C@H]4[C@H](C)/C(=N/O)C=C[C@@]45C[C@@]35CC[C@]12C)[C@@H](C)CO | 1 | 103 | 1 | 
 |  | C=C(C(=O)[C@H](O)[C@@H](C)[C@H]1[C@@H](OC(C)=O)C[C@@]2(C)[C@@H]3CC[C@H]4[C@H](C)C(=O)C=C[C@@]45C[C@@]35CC[C@]12C)[C@@H](C)COC(=O)N1CCN(C)CC1 | 69 and 70 | 7.1 and 4.5 | 15.4 and 12 | 1.5 and 1.4
11 µM | 12 µM | C=C(C(=O)[C@H](OC(C)=O)[C@@H](C)[C@H]1[C@@H](OC(C)=O)C[C@@]2(C)[C@@H]3CC[C@H]4[C@H](C)/C(=N\OC)C=C[C@@]45C[C@@]35CC[C@]12C)[C@@H](C)CO | 0.7 | 3.4 |  | 24
> 1000 µM | > 1000 µM | C=C(C(=O)[C@H](OC(C)=O)[C@@H](C)[C@H]1[C@@H](OC(C)=O)C[C@@]2(C)[C@@H]3CC[C@H]4[C@H](C)C(=O)C=C[C@@]45C[C@@]35CC[C@]12C)[C@@H](C)COC(=O)CCl | 12 | 52 |  | 19
92 µM | > 1000 µM | C=C(C(=O)[C@H](OC(C)=O)[C@@H](C)[C@H]1[C@@H](OC(C)=O)C[C@@]2(C)[C@@H]3CC[C@H]4[C@H](C)C(=O)C=C[C@@]45C[C@@]35CC[C@]12C)[C@@H](C)COC(=O)CNC(=O)OC(C)(C)C | 14 | 43 |  | 10
48 µM | 60 µM | C=C(C(=O)[C@H](OC(C)=O)[C@@H](C)[C@H]1[C@@H](OC(C)=O)C[C@@]2(C)[C@@H]3[C@H]4O[C@H]4[C@H]4[C@H](C)C(=O)C=C[C@@]45C[C@@]35CC[C@]12C)[C@@H](C)CO | 2.8 | 72 |  | 15
17 µM | 13 µM | C=C(C(=O)[C@H](OC(C)=O)[C@@H](C)[C@H]1[C@@H](OC(C)=O)C[C@@]2(C)[C@@H]3CC[C@H]4[C@H](C)C(=O)CC[C@@]45C[C@@]35CC[C@]12C)[C@@H](C)CO | 0.9 | 45 |  | 48
86 µM | 100 µM | C=C(C(=O)[C@H](OC(C)=O)[C@@H](C)[C@H]1[C@@H](OC(C)=O)C[C@@]2(C)[C@@H]3CC[C@H]4[C@H](C)C(=O)C=C[C@@]45C[C@@]35CC[C@]12C)[C@@H](C)COC | 40 | 44 | 1.4 | 
8.6 µM | 4.1 µM | C=C(C(=O)[C@H](OC(C)=O)[C@@H](C)[C@H]1[C@@H](OC(C)=O)C[C@@]2(C)[C@@H]3CC[C@H]4[C@H](C)/C(=N\NC(N)=O)C=C[C@@]45C[C@@]35CC[C@]12C)[C@@H](C)CO | 1.4 | 99 |  | 30
> 1000 µM | > 1000 µM | C=C(C(=O)[C@H](O)[C@@H](C)[C@H]1[C@@H](OC(C)=O)C[C@@]2(C)[C@@H]3CC[C@H]4[C@H](C)C(=O)C=C[C@@]45C[C@@]35CC[C@]12C)C(C)C | 2.4 | 65 |  | 20
> 1000 µM | > 1000 µM | CC(=O)O[C@H]1C[C@@]2(C)[C@@H]3CC[C@H]4[C@H](C)C(=O)C=C[C@@]45C[C@@]35CC[C@]2(C)[C@H]1[C@H](C)[C@@H](OC(C)=O)C(=O)C=C(C)C | 1.1 | 34 |  | 44
 |  | C=C(C(=O)[C@H](OC(=O)CNC(=O)OC(C)(C)C)[C@@H](C)[C@H]1[C@@H](OC(C)=O)C[C@@]2(C)[C@@H]3CC[C@H]4[C@H](C)C(=O)C=C[C@@]45C[C@@]35CC[C@]12C)[C@@H](C)CO | 14 | 36 | 2 | 5
> 1000 µM | > 1000 µM | CC(=O)O[C@H]1C[C@@]2(C)[C@@H]3CC[C@H]4[C@H](C)C(=O)C=C[C@@]45C[C@@]35CC[C@]2(C)[C@H]1[C@H](C)[C@@H](O)C(=O)C=C(C)C | 1.1 | 5.2 |  | 53
> 1000 µM | > 1000 µM | C=C(C(=O)[C@H](O)[C@@H](C)[C@H]1[C@@H](OC(C)=O)C[C@@]2(C)[C@@H]3CC[C@H]4[C@H](C)C(=O)C=C[C@@]45C[C@@]35CC[C@]12C)[C@@H](C)COC(=O)CNC(=O)OC(C)(C)C | 4.8 | 47 |  | 16
 |  | C=C(C(=O)[C@H](O)[C@@H](C)[C@H]1[C@@H](OC(C)=O)C[C@@]2(C)[C@@H]3CC[C@H]4[C@H](C)C(=O)C=C[C@@]45C[C@@]35CC[C@]12C)[C@@H](C)COC(=O)CN(C)C | 22 and 17 | 35 and 34 | 1.3 | 6.8 and 4
> 1000 µM | > 1000 µM | C=C(C(=O)[C@H](OC(C)=O)[C@@H](C)[C@H]1[C@@H](OC(C)=O)C[C@@]2(C)[C@@H]3CC[C@H]4[C@H](C)C(=O)C=C[C@@]45C[C@@]35CC[C@]12C)C(C)C | 7.2 | 74 |  | 19
 |  | COCC(C(=O)[C@H](O)[C@@H](C)[C@H]1[C@@H](OC(C)=O)C[C@@]2(C)[C@@H]3CC[C@H]4[C@H](C)C(=O)C=C[C@@]45C[C@@]35CC[C@]12C)[C@@H](C)CO (stereo partly specified) | 1.1 | 1.2 | 0.9 | 2.6

Structure (SMILES) | IC50 [4] | IC50 [5] | fold change (FC) (DLD-1 [1]) | fold change (FC) (DLD-1 [2]) | fold change (FC) (DLD-1 [3]) | fold change (FC) (DLD-1 [6])
C=C(C(=O)[C@H](O)[C@@H](C)[C@H]1[C@@H](OC(C)=O)C[C@@]2(C)[C@@H]3CC[C@H]4[C@H](C)C(=O)C=C[C@@]45C[C@@]35CC[C@]12C)[C@@H](C)COCOC(C)=O | 22 µM | 31 µM | 40 | 34 | 1.7 | 3
C=CCOC[C@H](C)C(=C)C(=O)[C@H](OC(C)=O)[C@@H](C)[C@H]1[C@@H](OC(C)=O)C[C@@]2(C)[C@@H]3CC[C@H]4[C@H](C)C(=O)C=C[C@@]45C[C@@]35CC[C@]12C | 100 µM | 100 µM | 15 | 49 | 1.8 | 19
C=C(C(=O)[C@H](OC(C)=O)[C@@H](C)[C@H]1[C@@H](OC(C)=O)C[C@@]2(C)[C@@H]3CC[C@H]4[C@H](C)/C(=N/OCc5ccccc5)C=C[C@@]45C[C@@]35CC[C@]12C)[C@@H](C)CO | 10 µM | 11 µM | 0.8 | 12 |  | 5.6
C=C(C(=O)[C@H](OC(C)=O)[C@@H](C)[C@H]1[C@@H](OC(C)=O)C[C@@]2(C)[C@@H]3CC[C@H]4[C@H](C)C(=O)C=C[C@@]45C[C@@]35CC[C@]12C)[C@@H](C)COP(=O)(O)O | 92 µM | > 1000 µM | 0.9 and 1 | 3 and 4.4 |  | 46 and 51
